In ChEMBL document CHEMBL1208708, “Piperidinyl-nicotinamides as potent and selective somatostatin receptor subtype 5 antagonists” (Bioorg Med Chem Lett, 2010):
Converted amounts (≈) assume the structure as drawn. Values belong to the compound of their own block, whether it stands above or below them. The source made the active and inactive calls. The rule behind the calls is not given here.

How the values were obtained:
[1] = molecular target: Histamine H1 receptor (Homo sapiens) (UniProt P35367); experiment: Inhibition of human histamine H1 receptor ar 3 uM
Sequence of Histamine H1 receptor (Homo sapiens) (P35367 whole entry): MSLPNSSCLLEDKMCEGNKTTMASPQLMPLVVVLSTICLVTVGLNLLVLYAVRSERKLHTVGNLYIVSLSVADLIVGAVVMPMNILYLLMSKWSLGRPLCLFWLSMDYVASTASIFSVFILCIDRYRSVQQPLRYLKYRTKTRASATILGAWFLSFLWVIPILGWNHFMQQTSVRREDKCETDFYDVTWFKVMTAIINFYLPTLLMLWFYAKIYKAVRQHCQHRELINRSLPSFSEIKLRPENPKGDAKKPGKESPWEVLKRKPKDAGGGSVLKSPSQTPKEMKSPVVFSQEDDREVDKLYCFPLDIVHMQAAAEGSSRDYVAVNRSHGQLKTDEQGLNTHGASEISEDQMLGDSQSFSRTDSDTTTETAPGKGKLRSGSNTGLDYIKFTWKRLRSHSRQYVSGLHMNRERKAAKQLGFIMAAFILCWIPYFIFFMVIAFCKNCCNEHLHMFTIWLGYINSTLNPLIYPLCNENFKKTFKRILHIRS

[2] = molecular target: T1, Somatostatin receptor type 5 (Homo sapiens, UniProt P35346); experiment: Displacement of radio labeled 11 Tyr SST14 from human SST5 receptor expressed in CHO cells; format: cell-based
T1 sequence (P35346 whole entry): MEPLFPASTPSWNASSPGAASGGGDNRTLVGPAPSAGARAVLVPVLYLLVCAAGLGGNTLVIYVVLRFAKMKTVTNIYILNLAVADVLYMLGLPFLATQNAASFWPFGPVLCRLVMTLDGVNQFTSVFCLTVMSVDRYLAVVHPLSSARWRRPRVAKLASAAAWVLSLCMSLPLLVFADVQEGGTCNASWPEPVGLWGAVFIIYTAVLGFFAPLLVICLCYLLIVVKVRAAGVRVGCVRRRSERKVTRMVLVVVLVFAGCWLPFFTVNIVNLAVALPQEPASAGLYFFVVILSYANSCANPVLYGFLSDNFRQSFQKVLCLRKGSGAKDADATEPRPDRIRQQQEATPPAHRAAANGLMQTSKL
In short: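 Membranes from SST5-expressing cells, made by sonication, incubated with radiolabeled 11Tyr SST-14 and varying test compound; non-specific binding defined with unlabeled SST-14. Incubation stopped by glass-fiber filtration, bound radioactivity counted; IC50 and Ki derived.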

[3] = Membrane permeability of the compound by PAMPA; format: ADME; conditions: read-out: permeability
[4] = Octanol-TAPSO distribution coefficient, log D of the compound at pH 7.4 by spectrophotometric analysis; format: physicochemical; conditions: octanol/TAPSO buffer
In short: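 Octanol/50 mM TAPSO buffer at pH 7.4 containing 5% (v/v) DMSO; partitioning read spectrophotometrically.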

[5] = Dissociation constant, pKa of the compound by spectrophotometric analysis; format: physicochemical
In short: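 Measured spectrophotometrically in SGA buffer with 10% (v/v) methanol, ionic strength 150 mM; value refers to the piperidine nitrogen.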

[6] = molecular target: T1, Somatostatin receptor type 5; experiment: Antagonist activity at human SST5 receptor expressed in CHO cells assessed as inhibition of forskolin-induced cAMP accumulation by FRET assay; format: functional, cell-based
Homo sapiens = organism: Homo sapiens; experiment: Selectivity ratio of human SST1 receptor to human SST5 receptor
[7] = Solubility of the compound in 50 mM phosphate buffer at pH 6.5 by lyophilisation solubility assay; format: physicochemical
In short: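 Compound taken from DMSO stock solution, lyophilized, then dissolved in 50 mM phosphate buffer at pH 6.5; dissolved amount read spectrophotometrically.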

[8] = molecular target: Somatostatin receptor type 3 (Homo sapiens) (UniProt P32745); experiment: Antagonist activity at human SST3 receptor expressed in CHO cells assessed as inhibition of forskolin-induced cAMP accumulation by FRET assay; format: functional, cell-based
Sequence of Somatostatin receptor type 3 (Homo sapiens) (P32745 whole entry): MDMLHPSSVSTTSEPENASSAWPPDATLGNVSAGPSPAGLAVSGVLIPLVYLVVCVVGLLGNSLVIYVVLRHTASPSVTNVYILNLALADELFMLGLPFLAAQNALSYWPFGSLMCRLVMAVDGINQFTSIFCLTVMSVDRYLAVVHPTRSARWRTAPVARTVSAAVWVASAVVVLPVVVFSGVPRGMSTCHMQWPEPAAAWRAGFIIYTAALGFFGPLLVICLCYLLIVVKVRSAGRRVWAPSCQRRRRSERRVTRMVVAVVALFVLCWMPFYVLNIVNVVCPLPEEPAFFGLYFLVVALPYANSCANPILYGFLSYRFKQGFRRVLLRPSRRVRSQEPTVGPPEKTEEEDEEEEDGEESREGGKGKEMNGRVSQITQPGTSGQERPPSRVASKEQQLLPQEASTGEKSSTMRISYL

[9] = molecular target: Somatostatin receptor type 2 (Homo sapiens) (UniProt P30874); experiment: Antagonist activity at human SST2 receptor expressed in CHO cells assessed as inhibition of forskolin-induced cAMP accumulation by FRET assay; format: functional, cell-based
Sequence of Somatostatin receptor type 2 (Homo sapiens) (P30874 whole entry): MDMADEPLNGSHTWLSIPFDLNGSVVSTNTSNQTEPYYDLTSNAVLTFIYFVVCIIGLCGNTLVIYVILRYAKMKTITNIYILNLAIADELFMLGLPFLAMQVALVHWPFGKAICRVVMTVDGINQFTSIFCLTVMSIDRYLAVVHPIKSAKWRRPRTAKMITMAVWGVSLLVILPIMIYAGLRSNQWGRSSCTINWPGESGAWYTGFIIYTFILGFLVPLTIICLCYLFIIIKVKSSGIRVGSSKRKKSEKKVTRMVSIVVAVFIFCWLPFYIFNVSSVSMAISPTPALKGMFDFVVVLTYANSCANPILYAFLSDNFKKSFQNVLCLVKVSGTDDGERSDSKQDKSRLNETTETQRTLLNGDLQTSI

[10] = molecular target: Somatostatin receptor type 4 (Homo sapiens) (UniProt P31391); experiment: Antagonist activity at human SST4 receptor expressed in CHO cells assessed as inhibition of forskolin-induced cAMP accumulation by FRET assay; format: functional, cell-based
Sequence of Somatostatin receptor type 4 (Homo sapiens) (P31391 whole entry): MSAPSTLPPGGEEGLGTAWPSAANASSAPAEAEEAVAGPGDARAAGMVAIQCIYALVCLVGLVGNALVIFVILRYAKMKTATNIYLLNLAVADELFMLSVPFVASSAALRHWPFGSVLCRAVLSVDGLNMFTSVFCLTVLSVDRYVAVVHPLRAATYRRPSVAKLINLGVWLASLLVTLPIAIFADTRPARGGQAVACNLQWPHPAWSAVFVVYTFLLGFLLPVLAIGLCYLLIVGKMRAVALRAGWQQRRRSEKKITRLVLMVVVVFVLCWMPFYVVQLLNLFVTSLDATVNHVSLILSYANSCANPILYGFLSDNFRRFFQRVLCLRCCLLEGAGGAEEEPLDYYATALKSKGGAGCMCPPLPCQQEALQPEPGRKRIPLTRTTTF

SMILES: CCOc1cc(CN2CCC(NC(=O)c3cncc(C)c3)CC2)ccc1C
inhibition [1]: 81%
Ki [2]: 21 nM
Papp [3]: 2.94 ×10⁻⁶ cm/s
logD [4]: 3.03
pKa [5]: 8.08
Selectivity ratio (Homo sapiens): > 500
solubility [7]: > 433 µg/mL

SMILES: CCOc1cc(CN2CCC(NC(=O)c3cncc(C)c3)CC2)ccc1-c1ccc(F)cc1
inhibition [1]: 89%
Ki [2]: 4.9 nM
Papp [3]: 1.32 ×10⁻⁶ cm/s
logD [4]: 4.1
pKa [5]: 7.87
EC50 [6]: > 1000 nM
Selectivity ratio (Homo sapiens): 84
solubility [7]: 101 µg/mL (≈ 226 µM)

SMILES: CCOc1cc(CN2CCC[C@@H](NC(=O)c3cncc(C)c3)CC2)ccc1C
inhibition [1]: 97%
Ki [2]: 22 nM
Selectivity ratio (Homo sapiens): 256

SMILES: CCOc1cc(CN2CCC(NC(=O)c3cncc(C)c3)CC2)ccc1Cl
Ki [2]: 15 nM
Papp [3]: 1.93 ×10⁻⁶ cm/s
logD [4]: 3.05
pKa [5]: 7.63
Selectivity ratio (Homo sapiens): 335
solubility [7]: 172 µg/mL (≈ 443 µM)

SMILES: CCOc1cc(CN2CCC(NC(=O)c3ccc(Cl)nc3)CC2)cc(OCC)c1-c1ccc(F)cc1
inhibition [1]: 7.1%
Ki [2]: 7.9 nM
logD [4]: 3.55
pKa [5]: 7.8
EC50 [6]: > 1000 nM
Selectivity ratio (Homo sapiens): 54
solubility [7]: 76 µg/mL (≈ 148 µM)

SMILES: CCOc1cc(CN2CC(NC(=O)c3cncc(C)c3)C2)cc(OCC)c1F
Ki [2]: > 1000 nM
Papp [3]: 1.93 ×10⁻⁶ cm/s
logD [4]: 2.44
pKa [5]: 7.19
solubility [7]: > 499 µg/mL

SMILES: CCOc1cc(CN2CCC(NC(=O)c3ccc(N)nc3)CC2)ccc1C
inhibition [1]: 85%
Ki [2]: 19 nM
Papp [3]: 2.4 ×10⁻⁶ cm/s
logD [4]: 2.24
pKa [5]: 8.27
EC50 [6]: > 1000 nM
Selectivity ratio (Homo sapiens): > 500
solubility [7]: 375 µg/mL (≈ 1020 µM)

SMILES: CCOc1cc(CN2CCC(NC(=O)c3cncc(C)c3)CC2)cc(OCC)c1F
inhibition [1]: 25%
Ki [2]: 25 nM
Papp [3]: 3.48 ×10⁻⁶ cm/s
logD [4]: 2.9
pKa [5]: 7.7
EC50 [6]: > 1000 nM
Selectivity ratio (Homo sapiens): 180
solubility [7]: 443 µg/mL (≈ 1070 µM)

SMILES: CCOc1cc(CN2CCC[C@@H](NC(=O)c3cncc(C)c3)CC2)cc(OCC)c1F
inhibition [1]: 58%
Ki [2]: 22 nM
Selectivity ratio (Homo sapiens): 253

SMILES: CCOc1cc(CN2CCC[C@H](NC(=O)c3cncc(C)c3)CC2)ccc1Cl
Ki [2]: 637 nM

SMILES: CCOc1cc(CN2CCC(NC(=O)c3cncc(C)c3)CC2)cc(OCC)c1Cl
Ki [2]: 4.4 nM
Papp [3]: 3.82 ×10⁻⁶ cm/s
logD [4]: 3.43
pKa [5]: 7.46
EC50 [6]: > 1000 nM
solubility [7]: 216 µg/mL (≈ 500 µM)

SMILES: CCOc1cc(CN2CCC(NC(=O)c3cncc(C)c3)CC2)cc(OCC)c1-n1ccnc1
inhibition [1]: 33%
Ki [2]: 11 nM
Papp [3]: 3.17 ×10⁻⁶ cm/s
logD [4]: 2.61
pKa [5]: 7.34
EC50 [6]: > 1000 nM
Selectivity ratio (Homo sapiens): 213
solubility [7]: 473 µg/mL (≈ 1020 µM)

SMILES: CCOc1cc(CN2CCC(NC(=O)c3ccc(NC)nc3)CC2)cc(OCC)c1-c1ccc(F)cc1
inhibition [1]: 11%
Ki [2]: 2.5 nM
Papp [3]: 1.23 ×10⁻⁶ cm/s
logD [4]: 3.83
pKa [5]: 7.86
EC50 [6]: > 1000 nM
Selectivity ratio (Homo sapiens): 211
solubility [7]: 153 µg/mL (≈ 302 µM)

Continued by falling Ki [2], values first:

Activity [8]: inactive
Ki [2]: 436 nM
Activity [9]: inactive
EC50 [6]: > 1000 nM
Activity [10]: inactive
SMILES: CCOc1cc(CN2CCCC(NC(=O)c3ccc(N)nc3)CC2)cc(F)c1F (racemic)

inhibition [1]: 55%
Ki [2]: 18 nM
Papp [3]: 2.98 ×10⁻⁶ cm/s
logD [4]: 2.66
pKa [5]: 7.83
EC50 [6]: > 1000 nM
Selectivity ratio (Homo sapiens): > 500
solubility [7]: 330 µg/mL (≈ 767 µM)
SMILES: CCOc1cc(CN2CCC(NC(=O)c3ccc(NC)nc3)CC2)cc(OCC)c1F

inhibition [1]: 98%
Ki [2]: 18 nM
Selectivity ratio (Homo sapiens): 175
SMILES: CCOc1cc(CN2CCC[C@@H](NC(=O)c3cncc(C)c3)CC2)ccc1Cl

inhibition [1]: 48%
Ki [2]: 11 nM
Papp [3]: 0.03 ×10⁻⁶ cm/s
logD [4]: > 4
pKa [5]: 7.96
Selectivity ratio (Homo sapiens): 89
solubility [7]: < 1 µg/mL
SMILES: CCOc1cc(CN2CCC(NC(=O)c3cncc(C)c3)CC2)ccc1-c1ccc(C(F)(F)F)cc1

inhibition [1]: 54%
Ki [2]: 9.3 nM
Papp [3]: 1.56 ×10⁻⁶ cm/s
logD [4]: 3.31
pKa [5]: 8.34
EC50 [6]: > 1000 nM
Selectivity ratio (Homo sapiens): 86
solubility [7]: 81 µg/mL (≈ 160 µM)
SMILES: CCOc1cc(CN2CCCC(NC(=O)c3cncc(C)c3)CC2)cc(OCC)c1-c1ccc(F)cc1 (racemic)

inhibition [1]: 4.7%
Ki [2]: 7.1 nM
Papp [3]: 1.39 ×10⁻⁶ cm/s
logD [4]: 3.15
pKa [5]: 7.86
EC50 [6]: > 1000 nM
Selectivity ratio (Homo sapiens): 407
solubility [7]: 123 µg/mL (≈ 250 µM)
SMILES: CCOc1cc(CN2CCC(NC(=O)c3ccc(N)nc3)CC2)cc(OCC)c1-c1ccc(F)cc1

inhibition [1]: 13%
Ki [2]: 6.9 nM
Papp [3]: 2.07 ×10⁻⁶ cm/s
logD [4]: 3.13
pKa [5]: 7.9
EC50 [6]: > 1000 nM
Selectivity ratio (Homo sapiens): 439
solubility [7]: 155 µg/mL (≈ 317 µM)
SMILES: CCOc1cc(CN2CCC(NC(=O)c3ccc(NC)nc3)CC2)cc(OCC)c1-c1ccccc1

Activity [8]: inactive
inhibition [1]: -1.2%
Ki [2]: 6.7 nM
Papp [3]: 0.14 ×10⁻⁶ cm/s
logD [4]: 3.94
pKa [5]: 7.66
Activity [9]: inactive
EC50 [6]: > 1000 nM
Activity [10]: inactive
Selectivity ratio (Homo sapiens): 660
solubility [7]: 5 µg/mL (≈ 9.01 µM)
SMILES: CCOc1cc(CN2CCC(NC(=O)c3ccc(N)nc3)CC2)cc(OCc2ccccc2)c1-c1ccc(F)cc1

inhibition [1]: 35%
Ki [2]: 6.3 nM
Papp [3]: 2.41 ×10⁻⁶ cm/s
logD [4]: 3.39
pKa [5]: 7.84
EC50 [6]: > 1000 nM
Selectivity ratio (Homo sapiens): 141
solubility [7]: > 520 µg/mL
SMILES: CCOc1cc(CN2CCC(NC(=O)c3ccc(NC(C)C)nc3)CC2)cc(OCC)c1F

inhibition [1]: -1.2%
Ki [2]: 5.4 nM
Papp [3]: 0.64 ×10⁻⁶ cm/s
logD [4]: 3.73
pKa [5]: 7.74
EC50 [6]: > 1000 nM
Selectivity ratio (Homo sapiens): 224
solubility [7]: 152 µg/mL (≈ 321 µM)
SMILES: CCOc1cc(CN2CCC(NC(=O)c3cncc(C)c3)CC2)cc(OCC)c1-c1ccccc1

inhibition [1]: 5.9%
Ki [2]: 4.4 nM
Papp [3]: 0.46 ×10⁻⁶ cm/s
logD [4]: 4.01
pKa [5]: 7.69
EC50 [6]: > 1000 nM
Selectivity ratio (Homo sapiens): 59
solubility [7]: 94 µg/mL (≈ 191 µM)
SMILES: CCOc1cc(CN2CCC(NC(=O)c3cncc(C)c3)CC2)cc(OCC)c1-c1ccc(F)cc1

Ki [2]: 4 nM
Papp [3]: 2.36 ×10⁻⁶ cm/s
logD [4]: 3.61
pKa [5]: 7.92
solubility [7]: 106 µg/mL (≈ 258 µM)
SMILES: CCOc1cc(CN2CCC(NC(=O)c3cncc(C)c3)CC2)cc(OCC)c1C

inhibition [1]: 12%
Ki [2]: 2.4 nM
logD [4]: > 4
EC50 [6]: > 1000 nM
Selectivity ratio (Homo sapiens): 743
solubility [7]: < 1 µg/mL
SMILES: CCOc1cc(CN2CCC(NC(=O)c3cncc(C)c3)CC2)cc(OCC)c1-c1ccc(OC(F)(F)F)cc1
